Experiments:
[1] = Partition coefficient (logP); type: physicochemical; details: octanol/water
Summary of the method: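 Shake-flask octanol–water distribution coefficient at pH 7.4 (50 mM TRIS), not corrected for ionization. Quadruplicate samples were shaken overnight with 1-octanol at 22–24 °C and the layers settled 1–2 h before separation. Quantified by UV spectrometry and expressed as the log of the fraction in the octanol layer.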

Monkey [2] = assay: Iron clearing activity when administered 150 uM/kg orally to Cebus apella Primates (n = 4) [% stool/% urine = 86/14]; type: functional
Monkey [3] = assay: Iron clearing activity when administered 150 uM/kg orally to Cebus apella Primates (n = 4) [% stool/% urine = 70/30]; type: functional
Monkey [4] = assay: Iron clearing activity when administered 150 uM/kg orally to Cebus apella Primates (n = 4) [% stool/% urine = 81/19]; type: functional

| logP [1] | Structure (SMILES) | Efficiency (Monkey [2]) | Efficiency (Monkey [3]) | Efficiency (Monkey [4]) |
| --- | --- | --- | --- | --- |
| -1.05 | C[C@]1(C(=O)O)CSC(c2ccc(O)cc2O)=N1 [DEFERITRIN] | 13.4% |  |  |
| -0.7 | COc1ccc(C2=N[C@@](C)(C(=O)O)CS2)c(O)c1 |  | 24.4% |  |

The next lines start with the compound.

| Structure (SMILES) | logP [1] | Efficiency (Monkey [2]) | Efficiency (Monkey [3]) | Efficiency (Monkey [4]) |
| --- | --- | --- | --- | --- |
| O=C(O)[C@H]1CSC(c2ccc(O)cc2O)=N1 | -1.33 |  | 4.2% |  |
| COc1ccc(C2=N[C@@H](C(=O)O)CS2)c(O)c1 | -0.89 |  |  | 16.2% |
| CC1(C)SC(c2ccc(O)cc2O)=N[C@H]1C(=O)O | -0.91 |  | 12.3% |  |
